Experiments:
[1] = Cytotoxicity against mouse Sarcoma 180 cells assessed as cell viability at 400 uM after 18 to 42 hrs relative to control
[2] = system: Vero; assay: Cytotoxicity against African green monkey Vero cells assessed as inhibition of replication; format: cell-based; details: chlorocebus sabaeus
[3] = system: Human alphaherpesvirus 1; assay: Antiviral activity against Herpes simplex virus 1 infected in African green monkey Vero cells assessed as viral titer at 400 uM after 40 hrs by plaque formation assay relative to control; format: functional
Method in brief: (§1)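 After a 1 h adsorption at 37 °C, inoculum was removed, cells were PBS-washed, and medium with or without compound was added. Incubation was 40 h at 37 °C. Cultures were freeze-thawed three times, and lysate yield was titrated by plaque assay on Vero. Pfu given as % of drug-free culture.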

[4] = system: Human alphaherpesvirus 1; assay: Antiviral activity against Herpes simplex virus 1 infected in African green monkey Vero cells assessed as viral titer at 200 uM after 40 hrs by plaque formation assay relative to control; format: functional
Method in brief: as §1

[5] = Cytotoxicity against mouse Sarcoma 180 cells assessed as cell viability at 100 uM after 18 to 24 hrs relative to control; format: cell-based; details: in the assay text read “18 to 42 hrs” for “18 to 24 hrs”, read-out: Activity
Method in brief: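 Sarcoma 180 cells were grown in medium with horse serum at 37 °C under humidified 5% CO2–95% air, with a generation time of about 18 h. Compound was added to exponentially growing cultures at about 2 × 10^4 cells/ml. The increase in cell number was measured after 18 and 42 h, and percent inhibition was calculated relative to a drug-free control.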

Q: Which viability at 400 µM [1] does the source give for `Cc1cn([C@H]2C[C@H](O)[C@@H](CN)O2)c(=O)[nH]c1=O` here?
A: The viability at 400 µM was 100%.

Q: What about the Activity [2] of the same compound?
A: The Activity was “Non-toxic”.

Q: What about the Activity [3] of the same compound?
A: The Activity was 3%.

Q: What does the source list for `NC[C@H]1O[C@@H](n2cc(Cl)c(O)nc2=O)C[C@@H]1O`?
A: viability at 400 µM [1]: 100%; Activity [2]: Non-toxic; Activity [3]: 29%

Q: With `NC[C@H]1O[C@@H](n2cc(Br)c(O)nc2=O)C[C@@H]1O` as the compound, how does the Activity [4] read?
A: The Activity was 1%.

Q: And the Activity [2]?
A: Its Activity is “Non-toxic”.

Q: With `Cc1ccc(S(=O)(=O)OC[C@H]2O[C@@H](n3cc(Cl)c(=O)[nH]c3=O)C[C@@H]2O)cc1` as the compound, how does the viability at 100 µM [5] read?
A: The viability at 100 µM was 65%.

Q: For `Cc1ccc(S(=O)(=O)OC[C@H]2O[C@@H](n3cc(Br)c(=O)[nH]c3=O)C[C@@H]2O)cc1`, which viability at 100 µM [5] is on record?
A: The viability at 100 µM was 65%.

Q: Which viability at 400 µM [1] does the source give for `[N-]=[N+]=NC[C@H]1O[C@@H](n2cc(Cl)c(=O)[nH]c2=O)C[C@@H]1O` here?
A: Its viability at 400 µM is 100%.

Q: What about the Activity [3] of the same compound?
A: The Activity was 81%.

Q: Which results are given for `[N-]=[N+]=NC[C@H]1O[C@@H](n2cc(Br)c(=O)[nH]c2=O)C[C@@H]1O`?
A: viability at 400 µM [1]: 100%; Activity [3]: 54%

Q: Which viability at 400 µM [1] does the source give for `[N-]=[N+]=NC[C@H]1O[C@@H](n2cc(I)c(=O)[nH]c2=O)C[C@@H]1O` here?
A: The viability at 400 µM was 100%.

Q: And the Activity [3]?
A: Its Activity is 60%.

Q: What does the source list for `NC[C@H]1O[C@@H](n2ccc(=O)[nH]c2=O)C[C@@H]1O`?
A: viability at 400 µM [1]: 100%; Activity [3]: 101%
